Assay results as given in PMC6044135 (Indian Journal of Pharmacology, 2018).

Experiments:
[1] = may be caused by the ligand (picolinate); cited from earlier work
[2] = cited from earlier work
[3] = intraperitoneal administration, ref 32 (Kirman et al.); cited from earlier work
[4] = tested on: rats with type 2 diabetes; conditions: cited from earlier work
diabetic mice = conditions: cited from earlier work
[5] = cited from earlier work; remark: listed apart in the source
Bioavailability analysis = assay type: in vivo, Sprague-Dawley rat; conditions: for absolute bioavailability (FAB): AUCig × 100%/AUCiv; for relative bioavailability (FRB): oral, AUC chromium malate × 100%/AUC chromium picolinate
Outline: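 AUCs came from compartment-model fits of serum Cr–time data in SD rats of each sex. Dosing was 20 μg Cr/kg bw by oral gavage or caudal-vein injection. Relative bioavailability = AUC of test compound ×100%/AUC of chromium picolinate, both oral. Absolute bioavailability = AUC intragastric ×100%/AUC IV.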

[6] = Faeces distribution of Cr; assay type: in vivo, Sprague-Dawley rat; conditions: oral gavage, 20 μg Cr/kg bw; for feces concentration of Cr: at 5 h
[7] = cited from earlier work; remark: listed apart in the source
[8] = Pharmacokinetics of serum Cr after oral gavage; assay type: in vivo, Sprague-Dawley rat; conditions: for serum concentration of Cr: at 1.5 h
Outline: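 SD rats (180 ± 10 g, male and female, 10/group) received 20 μg Cr/kg bw either by gavage after a 12 h fast or via the caudal vein. Blood was drawn retro-orbitally into heparinized tubes at 0–72 h, over 21 time points. Serum (10,000 g, 10 min, 4°C) was wet-digested, 0.1 mL in nitric/perchloric acid (1:4, v/v), and Cr read by simultaneous ICP-OES. Compartment model chosen by AIC and F-test.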

[9] = cited from earlier work; remark: listed apart in the source
[10] = Tissue distribution of Cr; assay type: in vivo, Sprague-Dawley rat; conditions: oral gavage; for level of Cr in brain / level of Cr in heart / level of Cr in kidney / level of Cr in liver / level of Cr in lung / level of Cr in spleen: at 12 h
Outline: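 Male and female SD rats were dosed by oral gavage and killed under anhydrous diethyl ether anaesthesia at 0.25–48 h postdose. Heart, liver, spleen, lung, kidneys and brain were collected, wet-digested as for serum, and Cr measured by simultaneous ICP-OES. Results given per g tissue.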

## O=C([O-])c1ccccn1.O=C([O-])c1ccccn1.O=C([O-])c1ccccn1.[Cr+3] [Chromium picolinate, chromium picolinate]
[1]
  genotoxicity, cytotoxicity, and tumorigenesis: had shown the genotoxicity, cytotoxicity, and tumorigenesis

## O=C([O-])c1cccnc1.O=C([O-])c1cccnc1.O=C([O-])c1cccnc1.[Cr+3] [chromium nicotinate]
[2]
  solubility: poor solubility

## [Cl][Cr]([Cl])[Cl] [chromium trichloride]
[3]
  order of chromium level in mouse organs: liver > kidney > pancreas > spleen > testes > lungs > heart > brain

## O=C(O)CC(O)C(=O)O.O=C(O)CC(O)C(=O)O.O=C(O)CC(O)C(=O)O.[Cr].[Cr] (stereo not drawn) [Chromium malate, chromium malate]
[4]
  FBG level and insulin resistance: could improve FBG level and insulin resistance
Diabetic mice
  blood glucose level: could improve blood glucose level
[5]
  toxicity in the acute toxicity study and subacute toxicity study: nontoxic
Bioavailability analysis; female rats
  absolute bioavailability (FAB): 113.28% ± 1.72%
  relative bioavailability (FRB): 105.28% ± 1.62%
Bioavailability analysis; male rats
  absolute bioavailability (FAB): 111.80% ± 1.81%
  relative bioavailability (FRB): 115.73% ± 2.03%
[6]; female rats
  feces concentration of Cr: 0.47 ± 0.04 µg/g
[6]; male rats
  feces concentration of Cr: 0.50 ± 0.06 µg/g
[6]; same gender rats
  feces concentration of Cr in comparison with chromium picolinate group: no notable change
[7]
  oxidative DNA damage: no oxidative DNA damage
[8]; 20 μg Cr/kg bw, sex not split
  Tmax of serum concentration of Cr: 1.5 h
[8]; female rats, 20 μg Cr/kg bw
  serum concentration of Cr: 4760 ± 550 ng/mL
[8]; male rats, 20 μg Cr/kg bw
  serum concentration of Cr: 4630 ± 370 ng/mL
[8]; male rats, P ≤ 0.05
  AUC0→∞ compared with chromium picolinate: higher
[8]; rats of the same sex, P < 0.05
  MRT compared with chromium picolinate group: significantly higher
[9]
  90-day repeated dose oral toxicity and reproductive toxicity: no remarkable influence
[10]; female rats
  level of Cr in brain: 0.6 µg/g
  level of Cr in heart: 0.50 µg/g
  level of Cr in kidney: 0.78 µg/g
  level of Cr in liver: 0.60 µg/g
  level of Cr in lung: 0.49 µg/g
  level of Cr in spleen: 0.40 µg/g
[10]; male and female rats
  tissue distribution of Cr in comparison with control (male and female) groups: no notable change
[10]; male rats
  level of Cr in brain: 0.67 µg/g
  level of Cr in heart: 0.52 µg/g
  level of Cr in kidney: 0.84 µg/g
  level of Cr in liver: 0.61 µg/g
  level of Cr in lung: 0.52 µg/g
  level of Cr in spleen: 0.40 µg/g
